From ChEMBL document CHEMBL3734650, “Synthesis and activity of novel 16-dehydropregnenolone acetate derivatives as inhibitors of type 1 5α-reductase and on cancer cell line SK-LU-1” (Bioorg Med Chem, 2015)
Activity calls are given as the source filed them. No cut-off for these calls is given here.

Experiments:
[1] = system: Syrian golden hamster; test: Increase of diameter of pigmented spot of flank organs in gonadectomized golden hamster at 1 mg/kg, sc qd for 6 days (reference value: 2.03 +/- 0.63 millimeter); format: functional, Mesocricetus auratus
[2] = system: Syrian golden hamster; test: Increase of prostate weight in gonadectomized golden hamster at 1 mg/kg, sc qd for 6 days (reference value: 50.4 +/- 9.9 mg); format: functional, Mesocricetus auratus, Prostate gland
[3] = system: Syrian golden hamster; test: Increase of seminal vesicles weight in gonadectomized golden hamster at 1 mg/kg, sc qd for 6 days (reference value: 96.11 +/- 12.5 mg); format: functional, Mesocricetus auratus
[4] = system: PC-3; test: (§1) Cytotoxicity against human PC3 cells assessed as growth inhibition at 50 uM; format: functional
In short: (§2)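 Growth inhibition calculated from absorbance as 100 − (sample absorbance / vehicle absorbance × 100).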

[5] = system: MCF7; test: Cytotoxicity against human MCF7 cells as growth inhibition at 50 uM; format: functional; conditions: for inhibition of growth at 50 µM: read-out: GI; in short: as §2
[6] = system: SK-LU-1; test: (§3) Cytotoxicity against human SKLU1 cells as growth inhibition at 50 uM; format: functional; in short: as §2
[7] = target: T1, 3-oxo-5-alpha-steroid 4-dehydrogenase 1 (Rattus norvegicus, UniProt P24008); test: Inhibition of rat liver type 1 5alpha-reductase assessed as transformation of testosterone to dihydrotestosterone
T1 sequence (P24008 whole entry): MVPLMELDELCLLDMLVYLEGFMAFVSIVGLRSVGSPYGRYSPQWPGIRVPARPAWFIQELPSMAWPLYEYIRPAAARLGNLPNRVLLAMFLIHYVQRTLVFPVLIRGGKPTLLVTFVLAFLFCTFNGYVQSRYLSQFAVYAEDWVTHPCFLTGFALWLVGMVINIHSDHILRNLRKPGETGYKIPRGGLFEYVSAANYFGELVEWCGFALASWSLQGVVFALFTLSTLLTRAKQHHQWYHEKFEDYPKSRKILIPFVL
In short: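 Enzyme source: liver microsomes from overnight-fasted adult rats (8-month, 500 g), prepared in buffer A (20 mM sodium phosphate pH 6.5, 0.32 M sucrose, 0.1 mM DTT) at 4 °C, resuspended at 20 mg protein/mL. Inhibitors at 1 × 10⁻¹⁰ to 10⁻⁴ M. Radiolabelled T→DHT conversion quantified from TLC-plate radioactivity. IC50 taken from inhibition curves.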

[8] = target: T2, 3-oxo-5-alpha-steroid 4-dehydrogenase 2 (Homo sapiens, UniProt P31213); test: Inhibition of human prostate type 2 5alpha-reductase assessed as transformation of testosterone to dihydrotestosterone; format: tissue-based, Prostate gland
T2 sequence (P31213 whole entry): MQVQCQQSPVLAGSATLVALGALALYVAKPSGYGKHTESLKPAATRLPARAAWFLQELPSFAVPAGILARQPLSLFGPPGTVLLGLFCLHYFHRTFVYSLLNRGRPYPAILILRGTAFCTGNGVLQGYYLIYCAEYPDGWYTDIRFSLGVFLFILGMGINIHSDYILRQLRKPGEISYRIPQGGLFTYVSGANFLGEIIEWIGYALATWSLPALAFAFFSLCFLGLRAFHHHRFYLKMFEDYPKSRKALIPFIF
In short: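 Enzyme source: normal prostate from a person, homogenized in buffer A (20 mM sodium phosphate pH 6.5, 0.32 M sucrose, 0.1 mM DTT), pelleted at 1500 × g, resuspended at 5 mg protein/mL. Inhibitors at 1 × 10⁻¹⁰ to 10⁻⁴ M. Radiolabelled T→DHT conversion quantified by TLC lane radioactivity against total plate radioactivity. IC50 taken from inhibition curves.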

[9] = target: T3, Androgen receptor (Rattus norvegicus, UniProt P15207); test: Displacement of [3H}-MIB from rat prostate cytosol androgen receptor assessed as relative binding affinity
T3 sequence (P15207 whole entry): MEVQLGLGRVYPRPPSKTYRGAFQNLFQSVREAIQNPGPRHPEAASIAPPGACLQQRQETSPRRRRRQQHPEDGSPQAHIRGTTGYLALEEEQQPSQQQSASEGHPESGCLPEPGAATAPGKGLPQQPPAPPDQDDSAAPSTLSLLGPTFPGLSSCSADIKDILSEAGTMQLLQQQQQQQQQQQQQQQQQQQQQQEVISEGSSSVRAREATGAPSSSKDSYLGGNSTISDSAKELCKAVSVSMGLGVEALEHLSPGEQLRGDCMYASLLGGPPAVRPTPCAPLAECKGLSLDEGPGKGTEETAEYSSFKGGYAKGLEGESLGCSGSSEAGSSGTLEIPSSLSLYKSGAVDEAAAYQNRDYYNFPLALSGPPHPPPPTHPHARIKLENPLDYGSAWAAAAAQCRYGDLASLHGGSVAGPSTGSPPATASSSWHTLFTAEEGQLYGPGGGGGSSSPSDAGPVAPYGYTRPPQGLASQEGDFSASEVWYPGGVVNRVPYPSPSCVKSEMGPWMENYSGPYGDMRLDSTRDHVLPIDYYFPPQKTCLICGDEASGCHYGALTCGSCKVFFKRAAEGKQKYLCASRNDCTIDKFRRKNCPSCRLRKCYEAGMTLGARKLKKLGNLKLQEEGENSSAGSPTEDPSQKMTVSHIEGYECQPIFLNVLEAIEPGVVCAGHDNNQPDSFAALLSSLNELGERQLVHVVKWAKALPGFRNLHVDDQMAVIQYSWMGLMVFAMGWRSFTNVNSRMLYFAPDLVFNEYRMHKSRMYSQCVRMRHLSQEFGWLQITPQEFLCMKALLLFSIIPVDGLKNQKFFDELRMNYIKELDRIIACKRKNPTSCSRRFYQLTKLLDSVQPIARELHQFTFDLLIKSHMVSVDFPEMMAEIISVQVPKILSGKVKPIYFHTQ

[10] = system: Syrian golden hamster; test: Increase of diameter of pigmented spot of flank organs in gonadectomized golden hamster at 2 mg/kg, sc qd for 6 days co-administered with 1 mg/kg of testosterone (reference value: 2.03 +/- 0.63 millimeter); format: functional, Mesocricetus auratus
[11] = system: Syrian golden hamster; test: Increase of prostate weight in gonadectomized golden hamster at 2 mg/kg, sc qd for 6 days co-administered with 1 mg/kg of testosterone (reference value: 50.4 +/- 9.9 mg); format: functional, Mesocricetus auratus, Prostate gland
[12] = system: Syrian golden hamster; test: Increase of seminal vesicles weight in gonadectomized golden hamster at 2 mg/kg, sc qd for 6 days co-administered with 1 mg/kg of testosterone (reference value: 96.11 +/- 12.5 mg); format: functional, Mesocricetus auratus
[13] = as §1; format: functional; conditions: PC-3, read-out: GI; in short: as §2
[14] = as §3; format: functional; conditions: SK-LU-1, read-out: GI; in short: as §2
[15] = system: Syrian golden hamster; test: Increase of prostate weight in gonadectomized golden hamster at 1 mg/kg, sc qd for 6 days co-administered with 1 mg/kg of testosterone (reference value: 50.4 +/- 9.9 mg); format: functional, Mesocricetus auratus, Prostate gland
[16] = system: Syrian golden hamster; test: Increase of diameter of pigmented spot of flank organs in gonadectomized golden hamster at 1 mg/kg, sc qd for 6 days co-administered with 1 mg/kg of testosterone (reference value: 2.03 +/- 0.63 millimeter); format: functional, Mesocricetus auratus
[17] = system: Syrian golden hamster; test: Increase of seminal vesicles weight in gonadectomized golden hamster at 1 mg/kg, sc qd for 6 days co-administered with 1 mg/kg of testosterone (reference value: 96.11 +/- 12.5 mg); format: functional, Mesocricetus auratus

Structure (SMILES)	Activity [1] [mm]	Activity [2] [mg]	Activity [3] [mg]	growth inhibition (GI) [4]	growth inhibition (GI) [5]	growth inhibition (GI) [6]	IC50 [7]	IC50 [8]	IC50 [9]	Activity [10] [mm]	Activity [11] [mg]	Activity [12] [mg]	inhibition of growth at 50 µM [13] [%]	inhibition of growth at 50 µM [5] [%]	inhibition of growth at 50 µM [14] [%]	IC50 ([7]; read-out: IC50) [µM]	IC50 ([8]; read-out: IC50) [µM]	Activity [15] [mg]	Activity [16] [mm]	Activity [17] [mg]
C[C@]12CC[C@H]3[C@@H](CCC4=CC(=O)CC[C@@]43C)[C@@H]1CC[C@@H]2O [TESTOSTERONE]	5.65	98	200.6																	
C[C@]12CC[C@H](OC(=O)C3CCCC3)CC1=CC[C@@H]1[C@@H]2CC[C@]2(C)C(C(=O)Cn3cncn3)=CC[C@@H]12				inactive	inactive	inactive	Not Active	Not Active	Not Active	2.8	97	120								
CCCCC(=O)O[C@H]1CC[C@@]2(C)C(=CC[C@@H]3[C@@H]2CC[C@]2(C)C(C(=O)Cn4cncn4)=CC[C@@H]32)C1								Not Active	Not Active	3.71	82.3	180.03	38.2	38.5	20.2	0.32				
C[C@]12CC[C@H](OC(=O)C3CCCCC3)CC1=CC[C@@H]1[C@@H]2CC[C@]2(C)C(C(=O)Cn3cncn3)=CC[C@@H]12				inactive	inactive	inactive	Not Active	Not Active	Not Active	3	88	150								
CC(=O)O[C@H]1CC[C@@]2(C)C(=CC[C@@H]3[C@@H]2CC[C@]2(C)C(C(=O)Cn4cncn4)=CC[C@@H]32)C1							Not Active		Not Active	2.9	87.65	216.075	56.2	59.4	74.8		100			
CCC(=O)O[C@H]1CC[C@@]2(C)C(=CC[C@@H]3[C@@H]2CC[C@]2(C)C(C(=O)Cn4cncn4)=CC[C@@H]32)C1				inactive				Not Active	Not Active	2.79	89.55	157.08		5.9	8.8	0.088				
CCCC(=O)O[C@H]1CC[C@@]2(C)C(=CC[C@@H]3[C@@H]2CC[C@]2(C)C(C(=O)Cn4cncn4)=CC[C@@H]32)C1							Not Active	Not Active	Not Active	2.71	81.3	138.9	9.2	25.6	15.6					
C[C@]12CC[C@H](OC(=O)C3CCC3)CC1=CC[C@@H]1[C@@H]2CC[C@]2(C)C(C(=O)Cn3cncn3)=CC[C@@H]12				inactive	inactive	inactive	Not Active	Not Active	Not Active	2.14	100	130								
CC(=O)N1CCN(c2ccc(OCC3COC(Cn4ccnc4)(c4ccc(Cl)cc4Cl)O3)cc2)CC1 (stereo not given) [KETOCONAZOLE]													88.5	95.2	73.4					
C[C@]12CC[C@H](OC(=O)C3CCCCCC3)CC1=CC[C@@H]1[C@@H]2CC[C@]2(C)C(C(=O)Cn3cncn3)=CC[C@@H]12				inactive	inactive	inactive	Not Active		Not Active	4.45	78.2	203.98								
C[C@]12CC[C@H](OC(=O)C3CC3)CC1=CC[C@@H]1[C@@H]2CC[C@]2(C)C(C(=O)Cn3cncn3)=CC[C@@H]12				inactive	inactive	inactive	Not Active		Not Active	2.88	107.48	180.3					118			
CC(C)(C)NC(=O)[C@H]1CC[C@H]2[C@@H]3CC[C@H]4NC(=O)C=C[C@]4(C)[C@H]3CC[C@]12C [FINASTERIDE]				inactive	inactive	inactive												69.6	3.57	161.4
CCCCCC(=O)O[C@H]1CC[C@@]2(C)C(=CC[C@@H]3[C@@H]2CC[C@]2(C)C(C(=O)Cn4cncn4)=CC[C@@H]32)C1								Not Active	Not Active	2.8	86.9	200	16.9	14.4	6.4	100				
C[C@]12CC[C@H](O)CC1=CC[C@@H]1[C@@H]2CC[C@]2(C)C(C(=O)Cn3cncn3)=CC[C@@H]12							Not Active	Not Active	Not Active	3.05	89	163.33	61.3	62.1	88.9					
